Molecules are shown by their SMILES. Bounds are passed on as bounds.

Among the data in ChEMBL document CHEMBL1134606, “Synthesis and structure-activity relationships of a new model of arylpiperazines. 5. Study of the physicochemical influence of the pharmacophore on 5-HT(1a)/alpha(1)-adrenergic receptor affinity: synthesis of a new derivative with mixed 5-HT(1a)/d(2) antagonist properties” (J Med Chem, 2001) are Ki values, retold here.

Experiment [1] addresses T1, Adrenergic receptor alpha-1 (Rattus norvegicus, UniProt P15823+P23944+P43140).
T1 sequence (P15823 whole entry): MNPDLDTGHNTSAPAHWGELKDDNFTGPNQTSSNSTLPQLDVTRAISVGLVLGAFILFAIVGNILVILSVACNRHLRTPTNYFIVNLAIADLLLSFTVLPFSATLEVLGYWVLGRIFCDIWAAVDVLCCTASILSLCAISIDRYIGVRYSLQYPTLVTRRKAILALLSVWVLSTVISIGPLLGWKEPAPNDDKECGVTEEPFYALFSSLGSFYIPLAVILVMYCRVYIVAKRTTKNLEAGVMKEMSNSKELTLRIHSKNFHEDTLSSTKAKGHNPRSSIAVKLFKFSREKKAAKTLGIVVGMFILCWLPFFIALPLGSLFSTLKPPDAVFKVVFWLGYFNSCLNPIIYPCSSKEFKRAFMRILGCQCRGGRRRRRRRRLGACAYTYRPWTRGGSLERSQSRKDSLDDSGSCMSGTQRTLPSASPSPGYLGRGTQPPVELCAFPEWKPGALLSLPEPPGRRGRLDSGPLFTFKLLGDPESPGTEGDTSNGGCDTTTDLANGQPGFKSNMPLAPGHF
T1 sequence (P23944 whole entry): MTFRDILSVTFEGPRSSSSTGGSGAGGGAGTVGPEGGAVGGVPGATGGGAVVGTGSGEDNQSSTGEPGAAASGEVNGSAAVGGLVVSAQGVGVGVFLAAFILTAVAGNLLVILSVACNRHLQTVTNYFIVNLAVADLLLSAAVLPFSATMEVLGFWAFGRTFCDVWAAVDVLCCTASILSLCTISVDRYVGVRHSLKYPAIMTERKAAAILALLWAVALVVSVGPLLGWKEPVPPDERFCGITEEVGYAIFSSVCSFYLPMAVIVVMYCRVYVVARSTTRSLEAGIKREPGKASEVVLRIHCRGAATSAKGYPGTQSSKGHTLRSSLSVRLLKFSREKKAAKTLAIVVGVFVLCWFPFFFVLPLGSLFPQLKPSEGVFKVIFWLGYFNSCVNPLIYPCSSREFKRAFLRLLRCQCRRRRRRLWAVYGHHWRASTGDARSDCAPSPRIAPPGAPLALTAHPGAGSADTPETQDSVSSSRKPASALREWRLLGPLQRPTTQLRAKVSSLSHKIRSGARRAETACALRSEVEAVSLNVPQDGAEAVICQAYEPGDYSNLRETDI
T1 sequence (P43140 whole entry): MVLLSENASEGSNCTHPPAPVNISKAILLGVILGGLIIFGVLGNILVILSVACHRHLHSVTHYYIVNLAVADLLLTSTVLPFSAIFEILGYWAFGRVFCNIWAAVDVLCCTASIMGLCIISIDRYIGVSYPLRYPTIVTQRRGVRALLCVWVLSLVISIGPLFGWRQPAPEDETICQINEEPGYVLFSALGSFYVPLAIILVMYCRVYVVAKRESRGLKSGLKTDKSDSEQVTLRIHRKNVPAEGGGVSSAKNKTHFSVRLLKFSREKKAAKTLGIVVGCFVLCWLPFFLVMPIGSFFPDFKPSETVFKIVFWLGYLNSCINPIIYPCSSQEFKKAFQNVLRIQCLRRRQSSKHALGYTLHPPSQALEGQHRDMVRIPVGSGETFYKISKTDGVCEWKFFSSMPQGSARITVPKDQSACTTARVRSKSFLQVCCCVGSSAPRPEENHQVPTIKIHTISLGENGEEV
Description: In vitro binding affinity towards alpha-1 adrenergic receptor using radioligand [3H]prazosin. The class given is protein assay. In outline: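 Cerebral cortex from male Sprague-Dawley rats, membranes (about 250 µg protein) in 50 mM Tris-HCl/10 mM MgCl2 pH 7.4, incubated 30 min at 25 °C with 0.2 nM [3H]prazosin and varied competitor concentrations; 10 µM phentolamine for nonspecific. Triplicates, filtration and scintillation counting; Ki from fitted IC50 by Cheng-Prusoff.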

The target of experiment [2] is T2, 5-hydroxytryptamine receptor 1A (Rattus norvegicus, UniProt P19327).
T2 sequence (P19327 whole entry): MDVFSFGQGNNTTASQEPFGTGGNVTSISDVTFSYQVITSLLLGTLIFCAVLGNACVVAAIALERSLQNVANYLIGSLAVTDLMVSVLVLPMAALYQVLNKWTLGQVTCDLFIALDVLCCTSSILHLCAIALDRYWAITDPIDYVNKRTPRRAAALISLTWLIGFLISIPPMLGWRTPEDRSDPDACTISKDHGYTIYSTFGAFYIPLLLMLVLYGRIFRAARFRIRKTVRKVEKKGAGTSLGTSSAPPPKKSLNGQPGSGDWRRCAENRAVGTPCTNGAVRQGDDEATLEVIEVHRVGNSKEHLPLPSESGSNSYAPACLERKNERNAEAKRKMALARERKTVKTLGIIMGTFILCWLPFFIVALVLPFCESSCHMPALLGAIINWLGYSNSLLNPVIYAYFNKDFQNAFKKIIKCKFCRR
Description: In vitro binding affinity towards 5-hydroxytryptamine 1A receptor was determined using radioligand [3H]-8-OH-DPAT. In outline:
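Rat (male Sprague-Dawley) cerebral cortex membranes, about 1 mg protein, incubated 15 min at 37 °C with 0.6 nM [3H]8-OH-DPAT plus competitor in 50 mM Tris-HCl with 10 nM clonidine and 30 nM prazosin, pH 7.4. Nonspecific binding with 10 µM 5-HT. Triplicates; GF/B filtration, scintillation counting; IC50 curve fit, Ki by Cheng-Prusoff; 2-4 experiments.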

The target in experiment [3] is D(2) dopamine receptor (Rattus norvegicus) (UniProt P61169). Description: In vitro binding affinity towards D2 receptor was determined.
Experiment [4] deals with 5-hydroxytryptamine receptor 2A (Rattus norvegicus) (UniProt P14842). The experiment can be described thus: In vitro binding affinity towards 5-hydroxytryptamine 2A receptor was determined.
Experiment [5] deals with 5-hydroxytryptamine receptor 3A (Rattus norvegicus) (UniProt P35563). Description: In vitro binding affinity towards 5-hydroxytryptamine 3 receptor was determined.
Experiment [6] addresses 5-hydroxytryptamine receptor 4 (Rattus norvegicus). The experiment can be described thus: In vitro binding affinity towards 5-HT4 receptor was determined.

D(2) dopamine receptor (Rattus norvegicus), sequence (P61169 whole entry, looked up): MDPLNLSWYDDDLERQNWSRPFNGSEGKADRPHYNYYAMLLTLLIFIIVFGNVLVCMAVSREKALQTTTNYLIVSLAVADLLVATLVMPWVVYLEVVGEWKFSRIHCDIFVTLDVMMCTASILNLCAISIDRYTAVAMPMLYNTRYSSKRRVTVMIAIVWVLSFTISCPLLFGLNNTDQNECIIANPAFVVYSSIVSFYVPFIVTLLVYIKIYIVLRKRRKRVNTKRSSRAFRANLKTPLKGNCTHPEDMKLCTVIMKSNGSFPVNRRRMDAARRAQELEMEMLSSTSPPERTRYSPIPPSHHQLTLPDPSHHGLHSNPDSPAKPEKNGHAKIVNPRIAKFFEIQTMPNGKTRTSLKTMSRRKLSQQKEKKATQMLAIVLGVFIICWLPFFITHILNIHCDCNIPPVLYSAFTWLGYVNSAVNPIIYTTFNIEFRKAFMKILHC
5-hydroxytryptamine receptor 2A (Rattus norvegicus), sequence (P14842 whole entry, looked up): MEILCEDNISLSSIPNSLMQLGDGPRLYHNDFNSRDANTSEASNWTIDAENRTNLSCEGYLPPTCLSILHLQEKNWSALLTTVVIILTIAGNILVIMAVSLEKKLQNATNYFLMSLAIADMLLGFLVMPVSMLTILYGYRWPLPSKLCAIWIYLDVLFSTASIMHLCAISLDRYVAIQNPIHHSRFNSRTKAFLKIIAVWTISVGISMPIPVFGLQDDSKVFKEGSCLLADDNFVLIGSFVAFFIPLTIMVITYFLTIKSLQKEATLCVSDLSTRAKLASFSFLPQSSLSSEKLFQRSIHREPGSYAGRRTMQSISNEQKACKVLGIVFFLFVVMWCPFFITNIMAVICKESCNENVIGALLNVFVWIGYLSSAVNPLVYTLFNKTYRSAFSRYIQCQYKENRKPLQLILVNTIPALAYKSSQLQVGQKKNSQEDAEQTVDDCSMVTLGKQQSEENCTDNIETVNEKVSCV
5-hydroxytryptamine receptor 3A (Rattus norvegicus), sequence (P35563 whole entry, looked up): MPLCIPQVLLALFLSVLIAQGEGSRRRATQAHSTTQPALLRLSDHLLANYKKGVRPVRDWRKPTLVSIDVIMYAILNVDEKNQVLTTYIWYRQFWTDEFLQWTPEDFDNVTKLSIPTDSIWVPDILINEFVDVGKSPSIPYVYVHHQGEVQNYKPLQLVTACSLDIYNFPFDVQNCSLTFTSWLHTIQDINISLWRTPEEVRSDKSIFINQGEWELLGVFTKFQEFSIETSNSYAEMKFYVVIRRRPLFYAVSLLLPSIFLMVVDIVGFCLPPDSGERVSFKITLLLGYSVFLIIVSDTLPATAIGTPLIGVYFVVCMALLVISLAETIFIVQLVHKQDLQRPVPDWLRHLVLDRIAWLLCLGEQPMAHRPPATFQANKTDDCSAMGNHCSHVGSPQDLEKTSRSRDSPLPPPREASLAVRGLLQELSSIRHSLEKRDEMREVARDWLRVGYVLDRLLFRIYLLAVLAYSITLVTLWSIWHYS

Consider `CCCCOc1ccccc1N1CCN(CCCCN2C(=O)C3CCCCN3C2=O)CC1.Cl` (stereo not drawn), for which the Ki is 0.0004 µM in experiment [1] and 0.0012 µM in experiment [2].
For the compound `COc1ccccc1N1CCN(CCCCN2CC(=O)N3CCCC3C2=O)CC1.Cl` (stereo not drawn), the values for the Ki in experiment [1] and in experiment [2] were 0.028 µM and 0.0086 µM, respectively.
With `Cc1ccccc1N1CCN(CCCCN2C(=O)C3CCCN3C2=O)CC1.Cl` (stereo not drawn), the Ki in experiment [1] was 0.01 µM; in experiment [2], 0.016 µM.
The matching figures for `CCCCOc1ccccc1N1CCN(CCCN2C(=O)C3CCCN3C2=O)CC1.Cl` (stereo not drawn): 0.03 µM and 0.011 µM.
`CCCNC(=O)c1ccccc1N1CCN(CCCCN2C(=O)C3CCCCN3C2=O)CC1.Cl` (stereo not drawn): the Ki is over 1 µM in experiment [1] and 0.341 µM in experiment [2].
Turning to `Cc1ccccc1N1CCN(CCCN2C(=O)C3CCCCN3C2=O)CC1.Cl` (stereo not drawn), the Ki in experiment [1] came to 0.0053 µM; in experiment [2] it was 0.134 µM.
The matching figures for `Cl.N#Cc1ccccc1N1CCN(CCCCN2CC(=O)N3CCCCC3C2=O)CC1` (stereo not drawn): 0.027 µM and 0.014 µM.
As for `CCCOC(=O)c1ccccc1N1CCN(CCCCN2CC(=O)N3CCCCC3C2=O)CC1.Cl` (stereo not drawn), the Ki in experiment [1] was 0.561 µM; in experiment [2], 0.024 µM.
With `CCCCOc1ccccc1N1CCN(CCCCN2CC(=O)N3CCCC3C2=O)CC1.Cl` (stereo not drawn), the figures for the Ki in experiment [1] and in experiment [2] were 0.018 µM and 0.0065 µM, respectively.
For `CCCOC(=O)c1ccccc1N1CCN(CCCN2CC(=O)N3CCCC3C2=O)CC1.Cl` (stereo not drawn), in experiment [1], the Ki came out at 0.026 µM. This counts as double-digit nanomolar.
Take `CC(C)C(=O)Nc1cccc(N2CCN(CCCN3C(=O)C4CCCCN4C3=O)CC2)c1.Cl` (stereo not drawn): the Ki in experiment [1] was over 10 µM; in experiment [2] it was over 1 µM.
With `Cl.Nc1cccc(N2CCN(CCCCN3C(=O)C4CCCCN4C3=O)CC2)c1` (stereo not drawn), the Ki in experiment [1] is 0.215 µM; in experiment [2], 0.08 µM.
For the compound `Cc1ccccc1N1CCN(CCCCN2CC(=O)N3CCCCC3C2=O)CC1.Cl` (stereo not drawn), the Ki in experiment [1] amounted to 0.029 µM; in experiment [2], 0.027 µM.
Turning to `CCS(=O)(=O)Nc1cccc(N2CCN(CCCCN3C(=O)C4CCCN4C3=O)CC2)c1.Cl` (stereo not drawn), the Ki in experiment [1] is over 10 µM; in experiment [3], 0.022 µM; in experiment [4], over 1 µM; in experiment [5] it was over 1 µM; in experiment [2], 0.027 µM; in experiment [6], over 1 µM.
Take `CC(C)C(=O)Nc1cccc(N2CCN(CCCN3CC(=O)N4CCCC4C3=O)CC2)c1.Cl` (stereo not drawn): the Ki in experiment [1] was over 1 µM; in experiment [2] it was 0.326 µM.
Turning to `Cl.N#Cc1ccccc1N1CCN(CCCCN2C(=O)C3CCCN3C2=O)CC1` (stereo not drawn), the Ki was found to be 0.008 µM in experiment [1] and 0.0037 µM in experiment [2].
The matching figures for `CCCNC(=O)c1ccccc1N1CCN(CCCCN2CC(=O)N3CCCC3C2=O)CC1.Cl` (stereo not drawn): over 1 µM and over 1 µM.
Turning to `CCCOC(=O)c1ccccc1N1CCN(CCCCN2C(=O)C3CCCN3C2=O)CC1.Cl` (stereo not drawn), the Ki in experiment [1] was determined as 0.051 µM; in experiment [2], 0.0039 µM.
For `Cl.Nc1cccc(N2CCN(CCCN3C(=O)C4CCCN4C3=O)CC2)c1` (stereo not drawn), in that order: over 1 µM and over 1 µM.
Consider `CCCNC(=O)c1ccccc1N1CCN(CCCN2C(=O)C3CCCN3C2=O)CC1.Cl` (stereo not drawn), for which the Ki in experiment [1] and in experiment [2] was over 1 µM in each case.
Turning to `Cl.N#Cc1ccccc1N1CCN(CCCN2CC(=O)N3CCCC3C2=O)CC1` (stereo not drawn), the inhibition constant (Ki) is 0.028 µM in experiment [1] and 0.031 µM in experiment [2].
`Cc1ccccc1N1CCN(CCCN2CC(=O)N3CCCC3C2=O)CC1.Cl` (stereo not drawn): the figures for the Ki in experiment [1] and in experiment [2] were 0.023 µM and 0.027 µM, respectively.
For the compound `CCCNC(=O)c1ccccc1N1CCN(CCCN2CC(=O)N3CCCCC3C2=O)CC1.Cl` (stereo not drawn), the Ki is over 1 µM in experiment [1] and over 10 µM in experiment [2].
In the case of `Cl.N#Cc1ccccc1N1CCN(CCCN2C(=O)C3CCCCN3C2=O)CC1` (stereo not drawn), the results for the Ki in experiment [1] and in experiment [2] were 0.013 µM and 0.033 µM, respectively.
As to `Cl.O=C1C2CCCCN2C(=O)N1CCCCN1CCN(c2cccc(Br)c2)CC1` (stereo not drawn), the Ki in experiment [1] is 0.0053 µM; in experiment [2], 0.004 µM.
With `CC(C)C(=O)Nc1cccc(N2CCN(CCCCN3CC(=O)N4CCCCC4C3=O)CC2)c1.Cl` (stereo not drawn), the inhibitory constant (Ki) was over 10 µM in experiment [1] and 0.169 µM in experiment [2].
`CC(C)C(=O)Nc1cccc(N2CCN(CCCCN3C(=O)C4CCCN4C3=O)CC2)c1.Cl` (stereo not drawn) displayed a Ki in experiment [1] of over 10 µM.
Regarding `CCCCOc1ccccc1N1CCN(CCCN2CC(=O)N3CCCCC3C2=O)CC1.Cl` (stereo not drawn), the Ki in experiment [1] turned out to be 0.079 µM; in experiment [2] it was 0.11 µM.
The matching figures for `Cl.O=C1C2CCCCN2C(=O)CN1CCCN1CCN(c2cccc(C(F)(F)F)c2)CC1` (stereo not drawn): 0.252 µM and 0.214 µM.
On to `CCCOC(=O)c1ccccc1N1CCN(CCCN2C(=O)C3CCCCN3C2=O)CC1.Cl` (stereo not drawn), for which the Ki in experiment [1] was determined as 0.041 µM; in experiment [2], 0.06 µM.
On to `COc1ccccc1N1CCN(CCCN2CC(=O)N3CCCCC3C2=O)CC1.Cl` (stereo not drawn), for which the Ki stood at 0.016 µM in experiment [1] and 0.126 µM in experiment [2].
As for `Cl.O=C1C2CCCN2C(=O)N1CCCN1CCN(c2cccc(Br)c2)CC1` (stereo not drawn), the Ki in experiment [1] worked out at 0.029 µM; in experiment [2] it was 0.033 µM.
As to `Cl.O=C1C2CCCN2C(=O)CN1CCCCN1CCN(c2cccc(C(F)(F)F)c2)CC1` (stereo not drawn), the Ki in experiment [1] worked out at 0.095 µM; in experiment [2], 0.0036 µM.
